According to the EternaBench riboswitch data:

Test system: MS2 coat protein
Test: apparent Kd, MS2 coat protein; higher = weaker binding; RNA-MaP array; FMN 200 µM where present
Method in brief: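 The titrant was SNAP-549-labelled MS2 coat protein, run from 0.7 or 1.5 nM in doubling steps to 3 µM. It was applied to designs transcribed by stalled E. coli RNA polymerase on Illumina sequencing-chip clusters, without ligand first and then with constant ligand, in 100 mM Tris-HCl pH 7.5, 80 mM KCl, 4 mM MgCl2, BSA, DTT, yeast tRNA and Tween-20. The apparent Kd is the median of filtered per-cluster binding-curve fits, with green signal normalised to red-channel RNA signal and control-cluster median Fmax.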

[1] = designed as: OFF switch for flavin mononucleotide, no ligand
[2] = ligand present: flavin mononucleotide, designed as: OFF switch for flavin mononucleotide
[3] = designed as: ON switch for flavin mononucleotide, no ligand
[4] = ligand present: flavin mononucleotide, designed as: ON switch for flavin mononucleotide

Sequence | apparent Kd [1] | apparent Kd [2] | apparent Kd [3] | apparent Kd [4]
UUUUAACAUGAGGAUCACCCAUGUGAGGAUAUCGAAAUUUAUAUUAAUAUUAUUUUUACGAGAAGGCACAUUUU | 90.3 nM | 95.4 nM |  | 
UCACAGGUUUAAGGCGUUCCCAGACAUGAGGAUCACCCAUGUAGAAGGACCGUAAGAAAUUUUCGGUAGGAUAUACAUUCAGGG | 28 nM | 31.9 nM |  | 
AAGAAAGAAACAUAGGAUAUCAAGAAUAUAACAUGAGGAUCACCCAUGUAAAUACGAAAGUAUAAUGAGAAGGAUGGAUGAUCUUC |  |  | 93.7 nM | 89 nM
GCAGGUUAAGUCAGGAUAUACCUAUGGAUACAUAGGUAGAAGGGACAUGAGGAUCACCCAUGUGCCUCACCUGC | 18.3 nM | 63.1 nM |  | 
CAGGAUAGAGGAUAUACAUAGAUACAGAUUCGUGUAAUCCUACAUGAGGAUCACCCAUGUAGAAGGCUAUCCUG | 14.8 nM | 28.5 nM |  | 
CGAAGUCCGUAGAAGGGUGACAUGAGGAUCACCCAUGUGCGAGCGGAGAGAGUCAGCGGCUCGCCACAGGAUAUACGGAGCACG |  |  | 103 nM | 29.1 nM
AGGAAACAUGAGGAUCACCCAUGUAAGAUAUACACAGGAUAUGCGAAAAGAAACAAAGAAGCAGAAGGGUGGAAAA |  |  | 35.1 nM | 21.2 nM
GUGCGGUAGGAGAAGGACGGAGGGUUCUUUUCAUACAUGAGGAUCACCCAUGUAGGAUAUCCUACCUCACGCGGCCUACUACAG | 8.11 nM | 11.4 nM |  | 
UGCUGUGUCAGAGGAUAUACUACUAUAAUCCAUUGCAAAUAGCGAUGGACAUGAGGAUCACCCAUGUAGAAGGCUGUCACAGCA | 46.6 nM | 178 nM |  | 
CGCAGUACUUAGGUACCACACAUGAGGAUCACCCAUGUAUCACAGGAUAUGCAUGAUAUAUUCAGGCAGAAGGGUGAUCUUACC |  |  | 79.7 nM | 318 nM
AAAAUCUAUUGAGGAUAUCGUUAUCAAAGAUAAUGAGAAGGCAAACAAUCAUGAGGACAUGAGGAUCACCCAUGUUGUGACCAU |  |  | 22.3 nM | 10.8 nM
UGGUACUAGGGAGGAUAUGGGAAGAUACAUGAGGAUCACCCAUGUUUAAGAAUGCCGAGAGGCAACUAGAAGGCCCUAGGACCU |  |  | 434 nM | 18.5 nM
CAGCGCUGUUGAGAGGAUAUGCGGUGAUGGACAUGAGGAUCACCCAUGUUAGCGAUAGCAUUACGGUAGAAGGCUCUACAGCUGC |  |  | 18.5 nM | 12.3 nM
GGUGGACAUGAGGAUCACCCAUGUGAGGAUAUCGGCUGGUACGUGUUGGCUGGCAUCUCGAGAAGGCACAUAGG | 166 nM | 49.3 nM |  | 
AUAUUGUGAGGAUAUCCAAUAUAUGACAUGAGGAUCACCCAUGUUUCCACUCGUACCUCCGGAGAAGGCACUUAUA | 24.3 nM | 22.8 nM |  | 
GAUCCUCGGUCAGGAUAUCCCGGCCGGCGGCCGGGAGAAGGGACAUGAGGAUCACCCAUGUUUCGGUCCUUACCCGCUUGGGUC | 34 nM | 37.1 nM |  | 
AUGUUACAUGAGGAUCACCCAUGUGAGGAUAUGUGUACCGGUAAAAAAGUGUUUGGCCACAGAAGGCAUUUGGA | 28.7 nM | 26.9 nM |  | 
UUUGCAUUCCGAGGAUAUUCAUAUAAUAACUACACAUGAGGAUCACCCAUGUGGCGAUAGCCUAGGGAGAAGGCGGUUUGCUUU |  |  | 22.8 nM | 21.3 nM
UACAUUACUGAGAAGGGAUAUAUAUAAUUUUAGUCAGGAUAUCGAUACAGUGCAGCAUGAGGACAUGAGGAUCACCCAUGUAUU |  |  | 20.5 nM | 17 nM
GGCGGGAAUGAGAAGGGUCACAUGAGGAUCACCCAUGUGCUCUUCGCCGUGACAGGAUAUCAUUGCCGUCAGGUUAGAUUUUUG | 8.42 nM | 24.7 nM |  | 
GCAGGAUAAGUGAGGAUAUACCUCUGGAUACAGAGGUAGAAGGCACAUGAGGAUCACCCAUGUCAUUCACCUGC | 13.3 nM | 24.2 nM |  | 
ACCUUACAUGAGGAUCACCCAUGUUAGGAUAUCUCGCUUGCGCUGUCACAGCGCAAGCAGAGAAGGGACGCGGG | 35.2 nM | 40.9 nM |  | 
AGCUGUGGCCGAGGAUAUCUAACAAUCCUAACCGAAAUAUAAUCGGACAUGAGGAUCACCCAUGUAGAGAAGGCGGUCUCAGCA | 92.4 nM | 237 nM |  | 
AUAAUGAGUCAAGGAUAUCCGAGCUGAAUGCUUGGAGAAGGUGACAUGAGGAUCACCCAUGUCUCUCCGAGCAUGGUAUUCUCA | 28.4 nM | 26.6 nM |  | 
AUUUGUAACCAGAAGGACAUGAGGAUCACCCAUGUAGGAUAUGGGCUUCUCAGGGCUGAGGAGUGAUCCCACAGGGACUUACGG |  |  | 117 nM | 18 nM
GCGUUACAUGAGGAUCACCCAUGUGAGGAUAUGGUUCGGUACUGUCCUGUCGCGUACUCCAGAAGGCACGGGUG | 200 nM | 115 nM |  | 
UUACUACAUGUAGGAUAUGCGUGGCGAAGCUAUGCAGAAGGACAUGAGGAUCACCCAUGUUUUAGCGUCUGCGUACAGAUGCGU | 19 nM | 28.4 nM |  | 
CCUCGACAUGAGGAUCACCCAUGUCAGGAUAUUGUGUUUUGGGUUUUUUACCUUUAGGCAAGAAGGGAUGUGUG | 16.4 nM | 24.1 nM |  | 

Sequence | apparent Kd [1] | apparent Kd [2] | apparent Kd [3] | apparent Kd [4]
AGAUGGCGAGGAUAUACAUGAGGAUCACCCAUGUGAGAGAAAAGAGUGAGGAAGAAAAGUAGAAGGCGCUGUCA | 80.6 nM | 130 nM |  | 
GGGCCGGUGGAGAAGGAGCUUACGAAACGUAGGCUAGGAUAUCCACAUGAGGAUCACCCAUGUGGGAAUAUCUGAUUUUCACAG | 4.4 nM | 4.48 nM |  | 
UUUUACGUUUCGUAGCAGUGUCAUCGAGAAGGCCCUGACAUGAGGAUCACCCAUGUUGUUACAUGGGAGGAUAUCGAUGAUGGG |  |  | 41.3 nM | 6.93 nM
AAGAAGUCAGGAUAUCCAUGGCGGCACUUGCGUGGUGGCGUGGAGAAGGGACAUGAGGAUCACCCAUGUAAAGG | 149 nM | 173 nM |  | 
UGAUCACAUGAGGAUCACCCAUGUCAGGAUAUCUACAUUGAAGCUGCGGCUUCAAUGUAGAGAAGGGAUAUAAU | 99 nM | 229 nM |  | 
CCUUUUGUAUAAGGAUAUGUAACAAGGUGUAGGCUGGUAGGACUUGCGCUUACAGAAGGUAUACAUGAGGAUCACCCAUGUCGA | 22.2 nM | 107 nM |  | 
CGAUCGUUGCAGAAGGUUAUUUUUUUAACAAUUCUCUUAACAUGAGGAUCACCCAUGUUUUUGAUGAAGGAUAUGCAAGGGUCG | 5.76 nM | 5.5 nM |  | 
UUAAAUCAUGUAGGAUAUGCAUGGCGAAGCUACGCAGAAGGACAUGAGGAUCACCCAUGUUAUAGCUACCCAGUUAGGUGGCAA | 82.2 nM | 189 nM |  | 
UCGCGGGUGCAGAAGGGAUAGGCCUAUUGUCGUGGUGUCUAAACUUAACAUGAGGAUCACCCAUGUCAGGAUAUGCCCACGCGA | 11.6 nM | 13.5 nM |  | 
GAGCGAAAGCUCAAUGUCGAUAGCAGAAGGACAUCCUUCAACAUGAAAACAUGAGGAUCACCCAUGUAGGAUAUGCUAUCGACU | 5.32 nM | 5.84 nM |  | 
AAGAAGAUAGGAUAUACGAGGAGAGGAGAGAAGAGGUGAGGACAUGAGGAUCACCCAUGUAGAAGGAUCAGGAA | 46.6 nM | 35.6 nM |  | 
GCGUUGAACGAGAAGGCCACUACAUGAGGAUCACCCAUGUCGUAGAGUAUUGGAGGAUAUCGAUAGGCGUCUCAUGAGGACAUA | 23.6 nM | 11.6 nM |  | 
GGAUAGGACUGAGGAUAUACGUGCUAGAGAUACUAGCAAAAUUUCCUCACAUGAGGAUCACCCAUGUAGAAGGCUGUCCUAUCG | 7.13 nM | 42.3 nM |  | 
AGCGAUGCAGGAUAUCCGCGGCUACACAUGAGGAUCACCCAUGUUAGGGUCGUGUUGCCAGGAGAAGGGCAAGGAU | 28.8 nM | 78.1 nM |  | 
ACGUUUUAUGCAGGAUAUUGAAAUUUAUUACAACAAGAAGGGCAAUACAUGAGGAUCACCCAUGUCAGCAUGGUAUUAAAGUUC | 18 nM | 16.1 nM |  | 
UUUUAACAUGAGGAUCACCCAUGUGAGGAUAUCGAAAUUUAUAUUUAUAUUAAUAUAACGAGAAGGCACAUUUU | 55.5 nM | 83.2 nM |  | 
CGUUAUGAUAAAGGAUAUAUAAUAGAUAUACAUGAGGAUCACCCAUGUUACAUGGAUUCAAAUUUAUAGAAGGUUAUCCUAUCG | 36 nM | 22.6 nM |  | 
CCGGAAAUGAAGGAUAUAGGAGUCGAUAGACACCUAGAAGGUCAUACAUGAGGAUCACCCAUGUGUCCUACCGG | 15.2 nM | 31 nM |  | 
UAUUGAUAAUAUUUUAACAUGAGGAUCACCCAUGUCGCUAGACAGGAUAUAUUUUAUUUGUUUAAGUAGAAGGGUCGCAGAUUU |  |  | 150 nM | 130 nM
UAUAUGUCAGGAUAUUAGUUGAGGUGGAAUUUAGCCUCAGCUGAGAAGGGACAUGAGGAUCACCCAUGUUCCUC | 22.1 nM | 241 nM |  | 
UGUUUUCAUGUAGGAUAUGCUUGUCGUAGAUACGCAGAAGGACAUGAGGAUCACCCAUGUUAAUGCGACAGAGUAUAGAUUCUU | 15.3 nM | 20.6 nM |  | 
UUAAAUCAUGUAGGAUAUGCAUGGCGAAGCUACGCAGAAGGACAUGAGGAUCACCCAUGUUAUACCUACCCAGUUCGGUGGGAA | 81 nM | 241 nM |  | 
AACAGUACAGGAUAUACAUGAGGAUCACCCAUGUGAGAAUUAAGUGGCGUACCACAAAGUAGAAGGGUACUGGA | 36.9 nM | 133 nM |  | 
AUCGACAGUGUCAGGAUAUCUCACCCGAGUGGGCGAGAGAAGGGACAUGAGGAUCACCCAUGUGCGUUCUCUAA | 27.5 nM | 174 nM |  | 
AAUAAUAAUGUCAGGAUAUCUAGAGCCUCGGCUCUAGAGAAGGGACAUGAGGAUCACCCAUGUCACUCAAUAAU | 17.9 nM | 24.3 nM |  | 
CAAUUUAGCGAGAAGGAGCGCCCGUAGGUACAUGAGGAUCACCCAUGUCCUUUGUGCUCUACGCGCUAGGAUAUCGAGAAACAG | 13.5 nM | 98.7 nM |  | 
UUGUAGUACGUAGGAUAUCAUUGAGGAUCACCCUGAGAAGGACGUGAGGACAUGAGGAUCACCCAUGUGGAUCACCCAUGUCAU | 329 nM | 231 nM |  | 
